Myeloid diff MLP = myeloid differentiation induction; ER-HoxA9 myeloid progenitors, lysozyme-GFP differentiation, flow cytometry; calls only at 10 µM; actives 1% (n = 360,000); AID 624256;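 active means normalized GFP-positive differentiation at or above the plate's own cutoff, the solvent-only control mean plus 3 SD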;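 further: cells exposed to compound for four days before flow analysis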
Granule exo inh = blocks lytic granule exocytosis | TALL-104 LAMP-1 surface exposure, flow cytometry; cells stimulated with thapsigargin and PMA | actives 0.66% (n = 360,000) | inhibition, % at 10 µM;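 active means inhibition above about 55%, limit read from the data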
SENP1 inh = blocks the human SENP1 SUMO protease catalytic domain | recombinant SENP1 catalytic domain, CyPet-SUMO1-YPet FRET cleavage | Q9P0U3 | AID 624204 | actives 0.21% (n = 360,000) | inhibition, % at 10 µM;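 active means inhibition at least 30% at 10 µM, raw YFP signal under a set limit, fluorescence ratio 0.5 to 1.5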
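Test system: human SENP1 catalytic domain; medium: Tris pH 8 buffer plus EDTA, NaCl, BME, BSA, NP40, catalase; incubation: 50 min reaction at room temperature; technique: FRET, CFP and YFP emission; controls: no-enzyme low control and enzyme-plus-DMSO high control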
DSG3 Ab inh = inhibitors of pemphigus antibody binding to human desmoglein-3. actives 0.48% (n = 310,000). DSG3-coupled beads, scFv-anti-DSG3-GFP binding, flow cytometry; hits give low values. binding (percent of control), % at 10 µM. AID 588358;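 active means binding more than 3 SD below its plate's average and above zero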;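 further: hits lower antibody fragment binding to DSG3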
Target sequence (P32926 whole entry, looked up, the tested form may be a part): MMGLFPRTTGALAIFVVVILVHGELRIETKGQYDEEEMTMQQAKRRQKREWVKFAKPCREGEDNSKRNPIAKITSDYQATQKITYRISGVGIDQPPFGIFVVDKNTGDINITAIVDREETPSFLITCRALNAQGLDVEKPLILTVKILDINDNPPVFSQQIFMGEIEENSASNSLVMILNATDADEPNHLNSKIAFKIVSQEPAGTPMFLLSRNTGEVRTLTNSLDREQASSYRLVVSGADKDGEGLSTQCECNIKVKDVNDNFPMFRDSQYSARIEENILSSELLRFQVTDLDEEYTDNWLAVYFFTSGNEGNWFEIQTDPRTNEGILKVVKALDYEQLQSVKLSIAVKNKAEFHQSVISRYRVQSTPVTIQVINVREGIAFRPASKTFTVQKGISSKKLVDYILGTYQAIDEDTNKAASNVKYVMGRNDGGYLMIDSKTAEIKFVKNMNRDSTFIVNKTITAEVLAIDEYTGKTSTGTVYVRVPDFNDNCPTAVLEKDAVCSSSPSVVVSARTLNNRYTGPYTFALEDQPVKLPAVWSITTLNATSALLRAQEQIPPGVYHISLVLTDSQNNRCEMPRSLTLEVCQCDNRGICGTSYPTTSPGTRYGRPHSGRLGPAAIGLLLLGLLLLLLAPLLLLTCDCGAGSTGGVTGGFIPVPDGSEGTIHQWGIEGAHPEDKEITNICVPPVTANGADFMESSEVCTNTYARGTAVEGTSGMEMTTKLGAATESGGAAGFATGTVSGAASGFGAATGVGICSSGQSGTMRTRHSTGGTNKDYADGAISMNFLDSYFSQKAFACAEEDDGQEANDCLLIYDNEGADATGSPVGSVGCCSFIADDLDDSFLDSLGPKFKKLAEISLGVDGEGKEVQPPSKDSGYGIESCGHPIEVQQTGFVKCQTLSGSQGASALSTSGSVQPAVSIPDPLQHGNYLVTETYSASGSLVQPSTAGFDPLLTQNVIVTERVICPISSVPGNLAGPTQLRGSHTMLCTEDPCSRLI
HNF4A DNA FP = change in binding of human HNF4 alpha to DNA; P41235; HNF4a-FITC DNA binding, fluorescence polarization, 1 h; activity change, % at 10 µM; actives 0.3% (n = 360,000); in the data active means activity change above about 30%, passing the limit was not always enough
H9c2 protect = protects H9c2 cardiomyocytes from peroxide injury; H2O2 injury protection, ATPLite, 2 h; AID 588492; protection from H2O2 cell death, % at 20 µM; actives 0.63% (n = 360,000);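 active means compounds giving at least 50% protection of heart cells from peroxide-induced death in the single-dose screen, raw or plate-pattern-corrected value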
Myeloid diff = compounds promoting myeloid differentiation; shares compounds with Myeloid diff MLP; ER-HoxA9 myeloid progenitors, GFP/Mac1 double-positive flow; calls only; actives 2% (n = 2,300);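 active means share of green or green-and-red cells above 9 and 9% in run 1 or 4 and 3% in run 2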
GFP autofluor = counter-screen for myeloid differentiation promoters: compound fluorescence | shares compounds with Myeloid diff MLP | ER-HoxA9 myeloid progenitors, no estrogen, GFP autofluorescence flow cytometry; vehicle wells 0%, positive control 100% | fluorescence response, % (test concentration not listed) | actives 7.4% (n = 2,300);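 active means over 5% cells positive for green fluorescent reporter, or over 2% positive for both it and APC stain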
A number is an active result; - = inactive; . = not tested or not shown; + = active, no number. Rows were chosen to be rich in hits. Some 3% of all compounds tested hit in one or more screens of this group.

SMILES | Myeloid diff MLP | Granule exo inh | SENP1 inh | DSG3 Ab inh | HNF4A DNA FP | H9c2 protect | Myeloid diff | GFP autofluor
C(=C\c1ccco1)/C1=NN(c2ccccc2)C(c2ccco2)C1 (centres undefined) | + | - | - | - | - | - | - | -
Cc1cc(Br)ccc1SCC(=O)OCC(=O)Nc1ccc2[nH]c(=O)[nH]c2c1 | - | - | - | - | - | - | . | .
Cc1ccc(C(C(=O)NC2CCCCC2)N(Cc2ccco2)C(=O)C2COc3ccccc3O2)o1 (centres undefined) | - | - | - | - | - | - | . | .
CSc1nc(N)c2c(C)c(C)sc2n1 | - | - | - | - | - | - | - | -
COc1ccc(C(=O)Cn2cc[n+](C)c2)cc1 | + | - | - | - | - | - | - | -
COc1ccccc1NC(=O)c1c(NC(=O)c2ccco2)sc2c1CCC2 | + | - | - | - | - | - | - | -
COc1ccc(NS(=O)(=O)c2cc(NC(=O)c3cc(=O)c4ccccc4o3)ccc2OC)cc1 | - | - | - | - | - | - | . | .
Oc1[nH]c2ccccc2c1C=Nc1ccccc1 | - | - | - | - | - | - | - | -
O=C(O)CCC1(C(=O)O)OCCc2ccccc21 (centres undefined) | - | - | - | - | - | - | - | -
COc1ccc(Cn2c(C3CC3)nc3ccc(NC(C)=O)cc3c2=O)cc1 | + | - | - | - | - | - | - | -
O=[N+]([O-])c1ccccc1/C=C/CN1CCCCC1CO (centres undefined) | - | - | - | - | - | - | . | .
Cc1nc(N)c(C#N)c(-c2cccnc2)c1C | + | - | - | - | - | - | - | -
CCOC(=O)c1cc(C(=O)OCC)c2cccc(C)n2c1=O | + | - | - | - | - | - | - | -
Cc1ccc(C=Nc2ccc(N(C)C)cc2)o1 | - | - | - | - | - | - | - | -
CCN1C(=O)[C@H]2[C@@H](c3ccc(C(F)(F)F)cc3)N[C@]3(CCCN(CC4CCCCC4)C3=O)[C@H]2C1=O | + | - | - | - | - | - | - | -
Cc1cccc(CSc2cccc3cccnc23)c1 | - | - | - | - | - | - | . | .
Cc1ccc(N2CC(C(=O)Nc3nc4ccc(S(C)(=O)=O)cc4s3)CC2=O)cc1C (centres undefined) | - | - | - | - | - | - | . | .
COC(=O)c1cc(S(=O)(=O)NCC2CCN(CCc3ccc(OC)cc3)CC2)cn1C | - | - | - | - | - | - | . | .
CCOC(=O)c1c(C)[nH]c(C(=O)COC(=O)/C=C/c2ccc(O)c(OC)c2)c1C | - | - | - | - | - | - | - | -
Cn1cc(C(=O)N/N=C/C2=C(N3CCOCC3)C(=C\c3ccccc3)/CC2)ccc1=O | - | - | - | - | - | - | . | .
O=[N+]([O-])c1ccc2[nH]c(O)c(N=NC3CS(=O)(=O)CC3O)c2c1 (centres undefined) | - | - | - | - | - | - | . | .
Cn1c(SCC(=O)O)nnc1C1CCCCC1 | + | - | - | - | - | - | - | -
O=C1COc2ccc(C(=O)NCc3ccco3)cc2N1 | - | - | - | - | - | - | - | -
O=C(NCC(=O)N1CCN(C(=O)c2ccccc2)CC1)c1ccc(Cl)cc1Cl | - | - | - | - | - | - | . | .
CC1CCCC(NC(=O)COC(=O)COc2cccc(F)c2)C1C (centres undefined) | - | - | - | - | - | - | . | .
SMILES | Myeloid diff MLP | Granule exo inh | SENP1 inh | DSG3 Ab inh | HNF4A DNA FP | H9c2 protect | Myeloid diff | GFP autofluor
CC1(C(=O)NCc2ccccc2)CSCC(=O)N1CCOc1ccccc1 (centres undefined) | - | - | - | . | - | . | . | .
O=[N+]([O-])c1ccc(/C=N/Nc2ncccc2[N+](=O)[O-])s1 | - | - | - | - | - | - | - | -
O=C1CSC(=Nc2ccccc2)N1 | - | - | - | - | - | - | . | .
CSc1nc(N)nc2c1ncn2CC(=O)NCCCN1CCCC1=O | - | - | - | - | - | - | . | .
COc1cccc(-n2cc(CN(C)Cc3nc(Cc4cccc(F)c4)no3)cn2)c1 | - | - | - | - | - | - | - | -
Cn1c(=O)c2ccccc2n(Cc2ccccc2Cl)c1=O | - | - | - | - | - | - | - | -
COc1ccc(C2CC(C(F)(F)F)n3nc(C(=O)O)c(Cl)c3N2)cc1OC (centres undefined) | - | - | - | - | - | - | - | -
COc1ccc2c(c1)OC[C@H]1[C@H]2N2C(=O)c3cc(OC)c(OC)cc3NC(=O)[C@@]2(C)[C@H]1c1ccccc1 | - | - | - | - | - | - | . | .
COc1ccc(/C=C/C(=O)Nc2ccc(C)c(S(=O)(=O)N3CCOCC3)c2)cc1 | - | - | - | - | - | - | - | -
CCOc1ccccc1NC(=O)NC1(C(=O)NCc2cccnc2)CCCCC1 | - | - | - | . | - | - | - | -
COc1ccc2nc(N3C(=O)/C(=C/c4ccccc4)NC3=S)sc2c1 | - | - | - | - | - | - | - | 7.0
COc1ccc(Cn2c(=O)oc3ccc(C)cc32)cc1OC | + | - | - | - | - | - | - | -
CCCC[n+]1ccn(C2=C([O-])c3ccccc3C(=O)/C2=N\S(=O)(=O)c2ccc(Br)cc2)c1 | - | - | - | - | - | - | - | -
COc1ccc(NC(=O)c2ccc([N+](=O)[O-])s2)c([N+](=O)[O-])c1 | - | - | - | - | - | - | - | -
Cc1ccc2cc(CN(Cc3ccc4c(c3)OCO4)Cc3nnnn3Cc3ccco3)c(=O)[nH]c2c1C | - | - | - | - | - | - | . | .
S=C(NC1CC2CCC1C2)N1CCN(c2cccc(Cl)c2)CC1 (centres undefined) | - | - | - | - | - | - | . | .
CCc1ccc(/C=C2/SC(=S)N(CCC(=O)Nc3ccc(C(=O)O)cc3)C2=O)cc1 | - | - | - | . | - | - | . | .
CN(C)c1ccc(CNCc2cccnc2)cc1 | - | - | - | - | - | - | - | -
CC(C)(C)C(=O)Nc1cc(NC(=O)C(C)(C)C)cc(C(=O)NNC(=O)c2ccncc2)c1 | + | - | - | - | - | - | - | -
CCCn1c(O)c(N=NC(=O)c2ccco2)c2ccccc21 | - | - | - | - | - | - | . | .
CCN(CC)CCNC(=O)c1cn(C)c2ccc(S(=O)(=O)N(C)C3CCCCC3)cc2c1=O | - | - | - | - | - | - | - | -
COCCn1ccc2c(OCC(=O)Nc3cc(OC)ccc3OC)cccc2c1=O | + | - | - | - | - | - | - | -
COc1c2ccoc2cc2oc(=O)ccc12 | - | - | - | - | - | - | . | .

Compound activity (PubChem BioAssay)
